Laboratory results: ChEMBL document CHEMBL1134793, “Investigation of the selectivity of oxymorphone- and naltrexone-derived ligands via site-directed mutagenesis of opioid receptors: exploring the "address" recognition locus” (J Med Chem, 2001)

Key:
Assay type in all cases: cell-based, HEK293
Mu-type opioid receptor [1] = biological target: Mu-type opioid receptor (Rattus norvegicus, UniProt P33535, K303E); experiment: Displacement of [3H]- diprenorphine from mu-K303E-receptor expressed in HEK 293 cells
Chain of Mu-type opioid receptor (Rattus norvegicus, UniProt P33535, K303E) (P33535 whole entry K303E): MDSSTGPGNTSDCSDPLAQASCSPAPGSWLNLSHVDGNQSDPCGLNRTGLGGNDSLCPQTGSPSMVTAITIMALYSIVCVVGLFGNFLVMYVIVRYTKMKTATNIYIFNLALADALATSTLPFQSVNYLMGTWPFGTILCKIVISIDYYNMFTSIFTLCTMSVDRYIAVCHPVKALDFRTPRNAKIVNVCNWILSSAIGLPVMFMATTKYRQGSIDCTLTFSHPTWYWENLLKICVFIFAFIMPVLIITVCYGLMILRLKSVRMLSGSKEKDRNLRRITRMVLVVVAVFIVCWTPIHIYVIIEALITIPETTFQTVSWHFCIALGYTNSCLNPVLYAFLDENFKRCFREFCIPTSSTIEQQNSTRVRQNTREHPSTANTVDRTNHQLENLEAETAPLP

Mu-type opioid receptor [2] = biological target: Mu-type opioid receptor (Rattus norvegicus, UniProt P33535, W318A); experiment: Displacement of [3H]- diprenorphine from mu-W318A-receptor expressed in HEK 293 cells
Chain of Mu-type opioid receptor (Rattus norvegicus, UniProt P33535, W318A) (P33535 whole entry W318A): as the sequence (P33535 whole entry K303E) above, with E303K, W318A counted along it

[3] = biological target: Delta-type opioid receptor (Mus musculus, UniProt P32300); experiment: Displacement of [3H]- diprenorphine from delta receptor expressed in HEK 293 cells
Chain of Delta-type opioid receptor (Mus musculus, UniProt P32300) (P32300 whole entry): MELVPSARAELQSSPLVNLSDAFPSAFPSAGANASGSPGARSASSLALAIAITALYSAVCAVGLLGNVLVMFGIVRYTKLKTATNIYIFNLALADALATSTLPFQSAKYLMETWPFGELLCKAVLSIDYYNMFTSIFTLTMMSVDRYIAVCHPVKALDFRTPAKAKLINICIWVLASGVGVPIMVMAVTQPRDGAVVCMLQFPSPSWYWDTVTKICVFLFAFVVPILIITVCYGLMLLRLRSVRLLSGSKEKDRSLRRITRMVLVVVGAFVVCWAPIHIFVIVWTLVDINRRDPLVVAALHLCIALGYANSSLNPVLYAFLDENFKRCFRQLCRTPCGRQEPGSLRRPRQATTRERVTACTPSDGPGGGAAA
How it was run: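 HEK-293 cells transiently transfected with wild-type or mutant receptor cDNA by calcium phosphate were harvested 60-72 h later and suspended in 25 mM HEPES, pH 7.4. […] Nonspecific binding was defined with 1 μM NTI. Bound ligand was filtered on PEI-soaked GF/B and counted.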

[4] = biological target: Delta-type opioid receptor (Mus musculus, UniProt P32300, W284E); experiment: Displacement of [3H]- diprenorphine from delta-W284E-receptor expressed in HEK 293 cells
Chain of Delta-type opioid receptor (Mus musculus, UniProt P32300, W284E) (P32300 whole entry W284E): as the sequence (P32300 whole entry) above, with W284E counted along it
How it was run: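 HEK-293 cells transiently transfected with wild-type or mutant receptor cDNA by calcium phosphate were harvested 60-72 h later and suspended in 25 mM HEPES, pH 7.4. Nonspecific binding was defined with 1 μM NTI. Bound ligand was filtered on PEI-soaked GF/B and counted.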

[5] = biological target: Kappa-type opioid receptor (Rattus norvegicus, UniProt P34975, E297A); experiment: Displacement of [3H]diprenorphine from k-E297A-receptor expressed in HEK 293 cells
Chain of Kappa-type opioid receptor (Rattus norvegicus, UniProt P34975, E297A) (P34975 whole entry E297A): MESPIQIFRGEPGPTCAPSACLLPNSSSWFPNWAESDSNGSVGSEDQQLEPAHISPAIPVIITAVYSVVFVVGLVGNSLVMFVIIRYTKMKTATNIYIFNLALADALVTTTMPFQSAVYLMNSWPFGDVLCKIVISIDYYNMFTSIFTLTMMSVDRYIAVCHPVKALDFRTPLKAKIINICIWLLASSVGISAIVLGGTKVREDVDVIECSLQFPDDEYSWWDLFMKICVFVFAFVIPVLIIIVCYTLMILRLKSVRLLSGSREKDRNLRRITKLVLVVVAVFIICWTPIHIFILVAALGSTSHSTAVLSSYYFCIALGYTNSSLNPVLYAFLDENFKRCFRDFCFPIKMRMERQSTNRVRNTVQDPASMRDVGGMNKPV

[6] = biological target: Kappa-type opioid receptor (Rattus norvegicus, UniProt P34975, Y312A); experiment: Displacement of [3H]diprenorphine from k-Y312A-receptor expressed in HEK 293 cells
Chain of Kappa-type opioid receptor (Rattus norvegicus, UniProt P34975, Y312A) (P34975 whole entry Y312A): as the sequence (P34975 whole entry E297A) above, with A297E, Y312A counted along it

[7] = biological target: Kappa-type opioid receptor (Rattus norvegicus, UniProt P34975); experiment: Displacement of [3H]diprenorphine from opioid receptor kappa 1 expressed in HEK 293 cells
Chain of Kappa-type opioid receptor (Rattus norvegicus, UniProt P34975) (P34975 whole entry): as the sequence (P34975 whole entry E297A) above, with A297E counted along it

Mu-type opioid receptor [8] = biological target: Mu-type opioid receptor (Rattus norvegicus, UniProt P33535); experiment: Displacement of [3H]- diprenorphine from mu-receptor expressed in HEK 293 cells
Chain of Mu-type opioid receptor (Rattus norvegicus, UniProt P33535) (P33535 whole entry): as the sequence (P33535 whole entry K303E) above, with E303K counted along it

Row | Structure (SMILES) | Ki (Mu-type opioid receptor [1]) [nM] | Ki (Mu-type opioid receptor [2]) [nM] | Ki [3] [nM] | Ki [4] [nM] | Ki [5] [nM] | Ki [6] [nM] | Ki [7] [nM] | Ki (Mu-type opioid receptor [8]) [nM]
1 | N=C(N)Nc1ccc2[nH]c3c(c2c1)C[C@@]1(O)[C@H]2Cc4ccc(O)c5c4[C@@]1(CCN2CC1CC1)[C@H]3O5 [GUANIDINONALTRINDOLE] | 0.09 | 0.5 | 46.2 | 1.1 | 3.9 | 0.03 |  | 
2 | Oc1ccc2c3c1O[C@H]1c4[nH]c5ccccc5c4C[C@@]4(O)[C@@H](C2)N(CC2CC2)CC[C@]314 [NALTRINDOLE] |  |  | 0.19 | 1.82 | 42 | 1.23 | 25.5 | 
3 | Oc1ccc2c3c1O[C@H]1c4[nH]c5c(c4C[C@@]4(O)[C@@H](C2)N(CC2CC2)CC[C@]314)C[C@@]1(O)[C@H]2Cc3ccc(O)c4c3[C@@]1(CCN2CC1CC1)[C@H]5O4 [NORBINALTORPHIMINE] |  |  |  |  |  | 1.39 | 0.07 | 
4 | CN1CC[C@]23c4c5ccc(O)c4O[C@H]2C(=O)C2(Cc4ccccc4C2)C[C@@]3(O)[C@H]1C5 [SPIROINDANYLOXYMORPHONE] | 154 | 3.9 | 4.1 | 46.6 | 292 | 55 | 488 | 88.4
